Fewer inactive variants are shown than the library holds.
B1: tRNA (parent)
chain: GUUCCGUUGGCGUAAUGGUAACGCGUCUCCCUCCUAAGGAGAAGACUGCGGGUUCGAGUCCCGUACGGAACG

Variants of: B1
Assay: yeast fitness relative to wild type (ratio to wild type); higher = fitter; tRNA-Arg(CCU), competitive growth, 37 C, YPD
Procedure, shortened: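 A pool of Saccharomyces cerevisiae strains, each with a tRNA-Arg(CCU) gene variant at the native genomic locus, was competed in YPD at 37°C for 24 hours across six parallel replicates. The variants had been chemically synthesised at a 3% per-site mutation rate over 69 sites, and gene amplicons before and after competition were read by 100-nucleotide paired-end sequencing. Darwinian fitness relative to wild type rested on changes in genotype frequencies. Genotypes required ≥ 100 starting reads, and estimates < 0.5 were set to 0.5.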

| Variant | yeast fitness |
| --- | --- |
| G9A U47A | 0.796 |
| A21C C46G C55U | 0.523 |
| G17A G44A A70C | ≤ 0.5 |
| U26C A65C | 0.819 |
| U13A G23A G67C | 0.535 |
| C33U A45C | 0.703 |
| C5U C11U C46U G51A C66U | ≤ 0.5 |
| C22G G38A | 0.776 |
| G9A A43C A57U | ≤ 0.5 |
| C4A U7C A45C C61G | ≤ 0.5 |
| C27G C62A | 0.516 |
| U7C G52A | 0.69 |
| U35C G51U C61U | 0.53 |
| U19A C27G A40G | ≤ 0.5 |
| A21C U32A C46A | 0.744 |
| G10A A15U A21C G25C C66U G67U G68A | ≤ 0.5 |
| G50A C62A C66G | ≤ 0.5 |
| G12A A15C A45U | 0.87 |
| C4A G17C G50A G51A | ≤ 0.5 |
| C4G C33G A36C C66U | ≤ 0.5 |
| C22G C24U U28A C31G C55A G68C | ≤ 0.5 |
| G50C C62G | 0.965 |
| C5U C11A U13C C24G C30G C60U A69U | ≤ 0.5 |
| U13C C31U | 1.01 |

| Variant | yeast fitness |
| --- | --- |
| A20G C29A | 0.705 |
| U8C C30G C31G G48A | ≤ 0.5 |
| C5U U32C A45C | 0.733 |
| C4G C22G C33U A36C A40U | 0.663 |
| G44C C46G A57C | ≤ 0.5 |
| A14C G18A G50A G63C | ≤ 0.5 |
| G23A C30G A42G | 0.524 |
| U2A U28G A40C G67C | 0.639 |
| G17C C22G A65G | 0.6 |
| C24G A42C | 0.63 |
| G39A G48C | 0.718 |
| G6A C29A C30G C61U A70G | ≤ 0.5 |
| C27G G67C | 0.677 |
| C11A U19A A42U A45C U47C C55U A69C | ≤ 0.5 |
| U13C A20G U54C | ≤ 0.5 |
| C11A U35G G67A | 0.52 |
| U47G G56A | 0.646 |
| A15U G17C A45U C49G | ≤ 0.5 |
| C31G C66A | 0.702 |
| C22U C30A | 0.706 |
| G6C U7C G23C C24A C49U C60A | ≤ 0.5 |
| C5U C27G U28G | ≤ 0.5 |
| A15G A69G | 1.05 |
| A21U G25A C33U A57U U59C | 0.562 |

| Variant | yeast fitness |
| --- | --- |
| G17C U32A C66U A70G | ≤ 0.5 |
| G18A C29A C33U C60G | ≤ 0.5 |
| C11U A36G A43C | 0.546 |
| A15G C27U A65G | 0.748 |
| U8C G23C C29G | ≤ 0.5 |
| C29A U64C A69C | ≤ 0.5 |
| G6A A15G U19C C22A | ≤ 0.5 |
| C4U C30A U53C A70G | ≤ 0.5 |
| U8C U16C C33U A43U C49G G50C C61U C66U | ≤ 0.5 |
| C31U G58A A65G | 0.73 |
| C24A C31U A42C C66U | ≤ 0.5 |
| C5G U16A U19G A20C C27U C29U C30U A70U | ≤ 0.5 |
| U7G A14G U64A | 0.527 |
| C5U C31G | 0.918 |
| C4G C5U G44C G63A G67U | ≤ 0.5 |
| A37U A40C G58A | 0.591 |
| C11G U16A C22U G51C C60U G67A | ≤ 0.5 |
| G12A U35C A37C C62U A65C | ≤ 0.5 |
| U2C A15U C46A | ≤ 0.5 |
| C5G A21C A69C | ≤ 0.5 |
| A37C | 0.913 |
| C4G C49U U54G | ≤ 0.5 |
| G6A G50U | 0.826 |
| U28G C29A | ≤ 0.5 |

| Variant | yeast fitness |
| --- | --- |
| U3G A14U C29U A37G | ≤ 0.5 |
| G9C A57U C60A | 0.727 |
| C5G A43U A65C | 0.557 |
| U8A G12A A45C | ≤ 0.5 |
| A20U U26A A43G | ≤ 0.5 |
| A40C C60G C62G | ≤ 0.5 |
| A14C U16C | 0.724 |
| U35C C46U | 0.938 |
| U2C C5G C46U G58A | 0.611 |
| C5A U19A C62A A69U | ≤ 0.5 |
| U8A G9C A57C | 0.701 |
| C11A C24G C30G A57U G68U | ≤ 0.5 |
| C46G C61A | 0.678 |
| U3G C4A C11G C31G | 0.533 |
| G23A C60G G67A | ≤ 0.5 |
| G17C A21U | 0.559 |
| C4U G9C G18A C29G C31U U32C G50C | ≤ 0.5 |
| C5A G12A A45G | 0.551 |
| A20U A21C C22U U53C U64A | 0.77 |
| C4A A14U C29U | 0.657 |
| A40G G58A A70C | 0.593 |
| G9A C22A A65G | 0.617 |
| A36C A43C | 0.626 |
| G25A A69C | 1.02 |

| Variant | yeast fitness |
| --- | --- |
| A20U C46U C60A | 0.566 |
| U2C G10A C46G G50A | ≤ 0.5 |
| C5U G12C A21C C24A G41C G50A U53A | ≤ 0.5 |
| C5A G41A | 0.873 |
| U19G A43U C61G | 0.559 |
| U2A U8G C33G G38A | ≤ 0.5 |
| C60U U64A | 0.656 |
| G25A A43G C49U U64C | 0.924 |
| A42G U47A C66U | 0.567 |
| A57G C60G | 0.641 |
| U2C C22A C29A G51C | 0.596 |
| A21U C31U U54G | ≤ 0.5 |
| C30G C31A U47G G58C | ≤ 0.5 |
| U3C A20U G52C | ≤ 0.5 |
| C29U G39A C46A | 1.13 |
| A14G C24U A36C A43U A69U | ≤ 0.5 |
| G39A C55U | 0.873 |
| G9A C27G A40G | 0.53 |
| G17A G50C C60A | ≤ 0.5 |
| C33A G50C U53C U64C G68U | 0.586 |
| C34A U47C A70G | 0.612 |
| G41A C46A U47C | 1.06 |
| C29A C30G A36C G44C G51C | ≤ 0.5 |
| U13A U19C A20U C29G C33G A37G C49U | ≤ 0.5 |

| Variant | yeast fitness |
| --- | --- |
| U3A G23C | 0.653 |
| U2A C4G | 0.838 |
| C11G G38A C61G | ≤ 0.5 |
| U3G G6A A14G G38C G41C C62G | ≤ 0.5 |
| A42U U59A | 0.668 |
| U35G C55G C62U | ≤ 0.5 |
| U7A A21U G51C C62U | 0.816 |
| C29G A37U G52A | 0.546 |
| A45U U53G | ≤ 0.5 |
| C24G C27U U53A | ≤ 0.5 |
| C5A G23A C24U U47A | ≤ 0.5 |
| C5G C49U U59G | 0.579 |
| U3A C4U G10C C33G G52C | ≤ 0.5 |
| U19C C24G A36G A37U U47A | ≤ 0.5 |
| U3C G51C C66U | ≤ 0.5 |
| C60G C66G | 0.576 |
| A21C U35A | 0.601 |
| U16C C60U | 0.79 |
| C27G A69G | 0.652 |
| C27G A69C | 0.654 |
| C11G C29U U59A A69U | ≤ 0.5 |
| C34U A45C G67U A69C A70C | ≤ 0.5 |
| C4A C5A C30A C31U C33A A40U C60G | ≤ 0.5 |
| C27G A42C A65C | ≤ 0.5 |

| Variant | yeast fitness |
| --- | --- |
| U26A C31G A36U A65U | 0.681 |
| C22U C27G A57C | ≤ 0.5 |
| C31G A37U A42U | 0.56 |
| U3C A20G A57U | 0.597 |
| U7A A21U G41A C66A | 0.684 |
| G6A U8A G23C | ≤ 0.5 |
| G23C C33A | ≤ 0.5 |
| U3A C5G C46G U53A | 0.527 |
| G6C A45U G50A | 0.658 |
| G6C U16G U35A G51C | ≤ 0.5 |
| C11U A14G G58A A69C | ≤ 0.5 |
| U19G U28C A37G C66U A69U | 0.524 |
| C11G A36U A37U C55U | ≤ 0.5 |
| U2A C33G C46A C66A | ≤ 0.5 |
| U13C C33G G56C | ≤ 0.5 |
| C33U C49U G51C C55U | ≤ 0.5 |
| G10A G52A A69U | ≤ 0.5 |
| U13G C33G | 0.51 |
| C5U C22A C60G | 0.628 |
| C5G A14C A37G A69U | ≤ 0.5 |
| U32C A65U | 0.957 |
| C5G C27G C34G | ≤ 0.5 |
| U8A A14C C31A G41C C49A G56A | 0.668 |
